Screening data (PubChem)
Sampled rows, rich in hits. Any-hit rate of the full collection: about 4.6%.
ALR H2O2 inh = inhibitors of human ALR sulfhydryl oxidase, primary screen, biochemical, H2O2 detection, HRP-luminol luminescence, single point. FAD-linked sulfhydryl oxidase ALR (Homo sapiens), P55789. purified ALR, DTT oxidation. inhibition, % (test concentration not listed). 290,000 tested, 3.8% active. AID 485317, 2010;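 active = mean replicate inhibition above about 79%, with every replicate also reaching it, limit read from the data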
Target sequence (P55789 whole entry, looked up): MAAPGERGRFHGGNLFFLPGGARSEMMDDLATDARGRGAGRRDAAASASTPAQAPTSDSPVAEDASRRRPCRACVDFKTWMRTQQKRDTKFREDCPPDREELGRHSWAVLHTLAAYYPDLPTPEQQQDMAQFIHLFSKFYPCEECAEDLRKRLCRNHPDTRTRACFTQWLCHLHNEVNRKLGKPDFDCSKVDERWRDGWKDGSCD
PolyA inhibitor = polyadenylation inhibitors in yeast reporter cells, primary screen, luminescence, S. cerevisiae; AID 1875, 2009; 300,000 tested, 0.02% active; S. cerevisiae SKY197-pL101 polyadenylation reporter, beta-gal luminescence; efflux-impaired pdr1/pdr3 knockout yeast; score 100 = 6 SD above DMSO; activity score, % at 12 µM;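 active = lowest replicate activity score at least 50, where 100 means six control SD above control mean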;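 also: yeast exposed to compound for 9 h at 30 °C; higher score means more reporter readthrough which indicates perturbed polyadenylation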
DSG3 Ab inh = inhibitors of pemphigus antibody binding to DSG3, primary screen, biochemical, bead-based, flow cytometry, scFv-GFP. Desmoglein-3 (Homo sapiens), P32926. DSG3-coupled beads, scFv-anti-DSG3-GFP binding; active compounds read low. binding (percent of control), % at 10 µM. 310,000 tested, 0.48% active. AID 588358, 2011;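 active = binding more than 3 SD below its plate's average and above zero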;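 also: hits lower antibody fragment binding to DSG3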
Arrestin-AP2 inh = inhibitors of beta-arrestin/AP2 binding, primary screen, biochemical, GPCR trafficking, flow cytometry; beta-arrestin 1 C-terminal peptide binding to AP2 beta2-adaptin appendage (human); FITC-arrestin peptide / GST-AP2 beads; AP2 beta2 appendage carries R879A mutation; inhibition, % at 10 µM; 340,000 tested, 0.31% active;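 active = inhibition above a set limit, near 3 SD of compounds lacking own fluorescence, cut at about 54% in these data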;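 also: plate controls were DMSO wells for no effect and 5 µM unlabelled arrestin peptide for full effect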
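Measured by: flow cytometry, FL1 (488/535 nm); Material: AP2 appendage R879A on GSH beads; Evaluation: percent response; Timing: pre-incubation 12 min, peptide binding 1 h, room temperature; Also added: 50 nM FITC-arrestin peptide; Medium: PBS with 0.05% Tween 20 and 0.1% BSA.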
NLRP3 yeast inh = NALP3 inflammasome inhibitors in reconstituted yeast, primary screen, luminescence, uHTS; Yeast reconstituted NLRP3/ASC/caspase-1, beta-gal luminescence, 24 h; inhibition, % at 10 µM; 330,000 tested, 0.39% active; AID 2825, 2010;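 active = inhibition of 50% or more; inactive = inhibition below 50%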;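 also: plate controls were induced DMSO wells for no effect and uninduced yeast grown without galactose for full effect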
NALP1 yeast inh = NALP1 inflammasome inhibitors in reconstituted yeast, colorimetric, S. cerevisiae, triplicate retest. S. cerevisiae NALP1/ASC/caspase-1 growth, X-gal OD620, 72 h. inhibition, % at 10 µM. 280,000 tested, 0.61% active. AID 2071, 2009; in the data active = inhibition mostly above about 24%, no sharp cut-off; inactive = mostly below about 32%
The depositor's hits bear a star; · = no result given.

SMILES	ALR H2O2 inh	PolyA inhibitor	DSG3 Ab inh	Arrestin-AP2 inh	NLRP3 yeast inh	NALP1 yeast inh
Cc1nn(C)cc1/C=C/C(=O)c1ccc(O)cc1	98.8*	-1.8	100.8	20.5	7.8	8.1
Cc1c(Cl)cccc1-n1c(-c2cccnc2)n[nH]c1=S	79.6*	9.7	86.2	-0.1	18.5	22.4
COc1ccc(OCC(N)=O)cc1	0.6	-2.5	104.2	15.6	10.2	38.8*
COc1cc(/C=N/N2CCN(Cc3ccc(Cl)cc3)CC2)ccc1OC(C)=O	44.4	-30.0	144.7	-6.7	-3.6	5.2
COc1cccc2sc(Nc3nnc(-c4ccccc4Cl)o3)nc12	86.3*	-5.0	96.2	10.0	-0.2	8.7
Cc1ccc(-c2nc3ccccc3[nH]2)s1	43.6	-20.9	103.2	2.2	46.4	18.0
Cc1c(NC(=O)c2cc(-c3ccc(F)cc3)nc3ccccc23)c(=O)n(-c2ccccc2)n1C	·	·	66.8*	-4.2	11.2	·
Cc1cccc(CSC2=NCCN2C(=O)c2ccco2)c1	96.5*	-6.8	105.6	16.9	11.2	1.3
O=C(NNc1ccccc1)/C(=C\c1cccnc1)NC(=O)c1ccccc1	98.3*	7.2	110.6	17.0	17.2	26.0
Cc1ccc(NCCC(=O)c2ccccc2)cc1Cl	-1.4	4.7	89.1*	8.7	24.1	24.6
CC(C)(C)c1cc(NC(=O)c2cc(F)c(F)c(F)c2F)no1	-2.6	0.1	103.3	6.2	-4.5	-0.6
CCN(CC)c1ccc(C2C(C(=O)OCCOC(C)C)=C(C)NC3=C2C(=O)CCC3)cc1 (configuration not stated)	98.8*	-0.1	106.0	-3.1	6.1	-19.7
Cc1cc(NC(=O)CSc2nc(CCC3CCCC3)nc3ccccc23)no1	97.5*	5.0	·	-0.7	-7.0	37.1
COc1ccccc1-n1c(SCC(=O)Nc2ccc(C)cc2)nc(O)cc1=O	97.9*	13.3	117.2	3.0	8.4	-14.8
O=C(O)c1ccc(N2C(=O)C3ON(c4ccccc4)C(c4ccccc4F)C3C2=O)cc1 (configuration not stated)	7.5	-1.4	102.3	5.8	19.5	16.1
COC(=O)c1cccc(NC(=S)Nc2cccc(Cl)c2C)c1	-0.6	1.6	87.9	41.4	-5.4	-0.9
Nc1ccc2c(c1)N1CCN=C1S2	87.8*	16.6	75.2	31.3	-11.6	-5.8
CCOc1cc(/C=N\NC(=O)c2c(C)nc3ccccn23)ccc1O	88.8*	12.2	109.9	-7.1	4.9	-3.5
CCN(CC)c1ccc(NC(=O)COC(=O)Cc2ccsc2)cc1	·	·	106.6	7.3	16.7	·
CN(C)C(=O)c1ccc(NC(=O)c2cccc(-n3cnnn3)c2)cc1	·	·	104.1	·	·	·
O=C(CC1C(=O)NCCN1Cc1ccc(F)cc1)NCCN1CCCc2ccccc21 (configuration not stated)	98.9*	-11.2	117.9	6.8	15.8	10.3
Cc1ccc(S(=O)(=O)NCCc2nnc3ccc(N4CCOCC4)nn23)cc1	·	·	110.5	·	·	·
CC1OC(OCC2OC(Oc3c(-c4ccc(O)cc4)oc4cc(O)cc(O)c4c3=O)C(O)C(O)C2O)C(O)C(O)C1O (configuration not stated)	70.5	-21.7	102.2	11.7	3.6	-2.6
C=CCNC(=O)NC(=O)CN1C(=O)NC(c2ccccc2)(c2ccccc2)C1=O	-4.6	-4.2	103.0	13.2	2.2	0.4
Cc1cccn2c(Nc3ccccc3)c(-c3ccccn3)nc12	·	-6.4	94.0	-1.9	-20.0	1.5
COc1ccc(-c2nc(CSCC(=O)N3CCN(C)CC3)c(C)o2)cc1OC	99.1*	7.4	114.8	10.7	4.5	10.7
COc1cccc(/C=N/NC(=O)c2c(-c3ccccc3)noc2C)c1O	45.2	12.9	108.3	-9.6	25.1	-4.8
CCc1ccc(-c2nn(Cc3ccccc3)cc2/C=C/C(=O)O)cc1	79.7*	-0.2	114.7	20.3	11.5	-0.1
COc1cccc(N2CCN(c3c4c(nc5ncnn35)CCC4)CC2)c1	98.1*	-10.2	101.5	-2.6	11.3	2.5
